The values below come from ChEMBL document CHEMBL4680345, “Thioether-linked dihydropyrrol-2-one analogues as PqsR antagonists against antibiotic resistant Pseudomonas aeruginosa” (Bioorg Med Chem, 2021).

Data set [1] deals with Pseudomonas aeruginosa PAO1. Nature of the data set: Inhibition of PqsR in Pseudomonas aeruginosa PAO1 harboring GFP fused pqsA at 125 ug/ml measured every 15 mins for 6 to 8 hrs by reporter assay relative to control. Particulars: dose 125.0 µg/ml, time 6-8 hrs. The procedure, abridged:
(§1)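 PAO1 carrying PqsR-regulated pqsA promoter–gfp fusion; overnight culture in Mueller Hinton broth exposed to serially diluted compounds (40 mM DMSO stocks, diluted in medium) at 37 °C with intermittent shaking. GFP fluorescence and OD600 read every 15 min for at least 6–8 h; fluorescence normalised to OD600. Negative control: medium with 1.25% DMSO. Run in triplicate.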
A general note: A reporter such as luciferase makes a cellular process visible.

A short description of data set [2]: Inhibition of PqsR in Pseudomonas aeruginosa PAO1 harboring GFP fused pqsA measured every 15 mins for 6 to 8 hrs by reporter assay. The procedure, abridged: as §1
Data set [3] deals with Pseudomonas aeruginosa. The data set can be described thus: Antibiofilm activity against Pseudomonas aeruginosa ATCC 25619 assessed as decrease in bacterial co-aggregation at 150 to 400 uM measured after 24 hrs by phase contrast microscopic analysis. The format is functional, organism-based. Particulars: dose 150-400 µM. Summed up:
(§2)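 Overnight TSB cultures resuspended to OD600 0.1 ± 0.02 in TSB. Biofilms grown 24 h at 37 °C, 100 rpm with compound at 250 µM or DMSO control. Washed twice with PBS to remove loosely adhered cells. Imaged by phase contrast microscopy to assess biofilm morphology and aggregation.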

Data set [4] relates to Pseudomonas aeruginosa. Nature of the data set: Antibiofilm activity against Pseudomonas aeruginosa PAO1 assessed as decrease in bacterial co-aggregation at 150 to 400 uM measured after 24 hrs by phase contrast microscopic analysis. The data set is classed as functional, organism-based. Particulars: dose 150-400 µM. The procedure, abridged: as §2
Data set [5] deals with Pseudomonas aeruginosa. Nature of the data set: Antibiofilm activity against Pseudomonas aeruginosa ATCC 25619 assessed as decrease in bacterial co-aggregation at 150 to 400 uM measured […] by microscopic analysis (reference value: 23 %). The data set is classed as functional. The arrangement: scale not given: the % may be the effect or the level left. Particulars: dose 150-400 µM.

Data set [6] relates to Pseudomonas aeruginosa. The data set can be described thus: Antibiofilm activity against Pseudomonas aeruginosa PAO1 assessed as decrease in bacterial co-aggregation at 150 to 400 uM measured […] by microscopic analysis (reference value: 26 %). As to conditions: dose 150-400 µM. The data set is classed as functional. More on the design: scale not given: the % may be the effect or the level left.

The subject of data set [7] is Pseudomonas aeruginosa. Nature of the data set: Antibiofilm activity against Pseudomonas aeruginosa ATCC 25619 assessed as reduction in biomass at 250 to 400 uM measured after 48 hrs by crystal violet staining based assay relative to control. The data set is classed as functional. Particulars: dose 250-400 µM. Summed up: (§3)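 Biofilms started from TSB-grown cultures at OD600 0.1 ± 0.02 with compound (250 and 400 µM) or DMSO control. Incubated 48 h at 37 °C, 100 rpm, then washed with PBS. Stained with 0.1% (w/v) crystal violet for 1 h at 37 °C, 150 rpm, washed three times and dried. Dye dissolved in 80% ethanol and read at OD550. Biomass expressed as % decrease versus DMSO control, set at 100%.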

The test system of data set [8] is Pseudomonas aeruginosa. The data set can be described thus: Antibiofilm activity against Pseudomonas aeruginosa PAO1 assessed as reduction in biomass at 250 to 400 uM measured after 48 hrs by crystal violet staining based assay relative to control. The data set is classed as functional. As to conditions: dose 250-400 µM. Summed up: as §3
A short description of data set [9]: Inhibition of planktonic growth of Pseudomonas aeruginosa PAO1 up to 125 ug/ml incubated for 24 hrs. As to conditions: dose <=125 µg/ml. Summed up: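 PAO1 at 5×10^5 CFU/mL in MHB. Compound added from 10 mg/mL DMSO stock, up to 125 µg/mL final. Incubated 24 h at 37 °C with intermittent agitation, OD600 read every 15 min. DMSO (1.25%) as control. One experiment per compound with three technical replicates.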

SMILES strings stand for the structures. Calls of active or inactive are those of the source. The rule behind the calls is not given here.

Usually inhibition stands for the change of the read-out against control, counted positive when it falls. On to `CCCS/C=C1\NC(=O)C=C1c1ccccc1`, for which the inhibition in data set [1] was 20%. Still for that read-out and setting: for `O=C1C=C(c2ccccc2F)/C(=C/Sc2ccccc2)N1` the value was 42%. One may read the IC50 as the concentration that inhibits the measured activity by half. The compound `CCCS/C=C1\NC(=O)C=C1c1ccc(Br)cc1` returned an inhibition in [1] of 62%. Moreover, in data set [2], the IC50 was 100 µM. Also, the result in data set [3] and in [4] was Active. The Activity in [5] was found to be 11%; in data set [6], 13%. For the same compound, the “inhibition (INH)” value in [7] and in data set [8] was 20% in each case. Moreover, in data set [9], the “growth inhibition (GI)” value is recorded as “Non-Toxic”.

As to `O=C1C=C(c2ccc(F)cc2)/C(=C/Sc2ccccc2)N1`, the inhibition in [1] came to 45%. Still for that read-out and setting: the value for `O=C1C=C(c2cccc(F)c2)/C(=C/Sc2ccccn2)N1` was 47%.

In [1], `O=C1C=C(c2ccc(F)cc2)/C(=C/Sc2ccc(Cl)cc2)N1` had an inhibition of 46%. The same measure, in the same setting: for `O=C1C=C(c2ccccc2)/C(=C/Sc2ccccn2)N1` the value was 53%; for `O=C1C=C(c2ccc(Cl)cc2)/C(=C/Sc2ccccc2)N1`, 45%. The compound `O=C1C=C(c2ccc(F)cc2)/C(=C/Sc2ccccn2)N1` registered an inhibition in data set [1] of 63%. This compound registered a half-maximal inhibitory concentration (IC50) in [2] of 32 µM. The outcome in data set [3] and in data set [4] was Active. Also, the Activity in data set [5] turned out to be 11%; in [6], 13%. Also, the “inhibition (INH)” value in [7] and in data set [8] was 20% in each case. Also, the “growth inhibition (GI)” value in [9] was “Non-Toxic”.

For the compound `O=C1C=C(c2ccccc2)/C(=C/Sc2ccccc2)N1`, the inhibition in [1] was determined as 52%. `CCCS/C=C1\NC(=O)C=C1c1ccc(Cl)cc1` gave an inhibition in data set [1] of 59%. In [2], it took 90 µM to reach half-maximal inhibition (IC50).

`O=C1C=C(c2ccc(Br)cc2)/C(=C/Sc2ccccc2)N1` gave an inhibition in data set [1] of 52%. On the same count and under the same terms, the value for `O=C1C=C(c2ccc(Cl)cc2)/C(=C/Sc2ccccn2)N1` was 18%; that for `O=C1C=C(c2ccccc2F)/C(=C/Sc2ccc(Cl)cc2)N1` was 55%. Still for that read-out and setting: for `O=C1C=C(c2ccc(Br)cc2)/C(=C/Sc2ccc(Cl)cc2)N1` the value was 33%; for `O=C1C=C(c2ccc(Br)cc2)/C(=C/Sc2ccccn2)N1`, 20%.

Compound `O=C1C=C(c2ccccc2F)/C(=C/Sc2ccccn2)N1` had an inhibition in [1] of 40%. `O=C1C=C(c2ccc(Cl)cc2)/C(=C/Sc2ccc(Cl)cc2)N1` returned an inhibition in [1] of 36%.

`O=C1C=C(c2ccccc2)/C(=C/Sc2ccc(Cl)cc2)N1` came in with an inhibition in [1] of 43%.

Regarding `CCCS/C=C1\NC(=O)C=C1c1ccccc1F`, the inhibition in data set [1] is 7%.
